Experiment [1] relates to HepG2. Description: Growth inhibition of human HepG2 cells after 48 hrs by MTT assay. Conditions: HepG2, 48 h. It is filed as functional, cell-based. The method, boiled down:
(§1)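 MTT assay: log-phase cells plated at 5 × 10³/well for 24 h, then exposed to a range of test concentrations for 48 h. MTT (5 mg/mL) added for 4 h, formazan dissolved in DMSO, absorbance read at 570 nm. IC50 is the concentration giving 50% growth inhibition, from dose-response curves; at least three independent experiments, mean ± SE.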
(In general: Formazan colour is commonly taken as a measure of viable cells.)

Experiment [2] concerns A549. Description: Growth inhibition of human A549 cells after 48 hrs by MTT assay. It is filed as functional, cell-based. The settings on record: A549, 48 h.
Experiment [3] concerns MDA-MB-231. The experiment in a line: Growth inhibition of human MDA-MB-231 cells after 48 hrs by MTT assay. It is filed as functional, cell-based. Conditions: MDA-MB-231, 48 h. The method, boiled down:
as §1

Experiment [4] has as its system RKO. Description: Growth inhibition of human RKO cells after 48 hrs by MTT assay. Type of experiment: functional, cell-based. A digest of the protocol: as §1
The subject of experiment [5] is LoVo. The experiment in a line: Growth inhibition of human LoVo cells after 48 hrs by MTT assay. Type of experiment: functional, cell-based. The method, boiled down:
as §1

The subject of experiment [6] is HCT-116. The experiment in a line: Growth inhibition of human HCT116 cells after 48 hrs by MTT assay. It is filed as functional, cell-based. The settings on record: HCT-116, 48 h. The method, boiled down: as §1
Experiment [7] deals with A549/CDDP. The experiment in a line: Growth inhibition of human A549/CDDP cells after 48 hrs by MTT assay. It is filed as functional, cell-based. The method, boiled down: as §1
The nature of experiment [8]: Growth inhibition of human HepG2/DOX cells after 48 hrs by MTT assay. It is filed as functional, cell-based. A digest of the protocol: as §1
Experiment [9] is described as follows: Resistance factor, ratio of IC50 for human A549/CDDP cells to IC50 for human A549 cells. Type of experiment: functional. The method, boiled down:
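MTT assay: log-phase cells were seeded at 5 × 10³/well for 24 h, then exposed to a concentration series for 48 h. MTT (5 mg/mL) was added for 4 h, formazan was dissolved in DMSO, and A570 was read. IC50 values came from dose–response curves of at least three independent experiments. Resistance factor = IC50 in the resistant line / IC50 in the parental sensitive line.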

Consider `COc1ccc(N(C)c2nc(C)nc3ccccc23)cc1C(=O)OCCCCC[Se]C#N`, for which the IC50 (commonly the concentration needed to halve the response being measured) was 667 nM in experiment [1]; 592 nM in [2]; 851 nM in [3]; 356 nM in [4]; 714 nM in experiment [5]; 551 nM in [6].
`[2H]C([2H])([2H])c1nc(N(C)c2ccc([Se]C#N)cc2)c2ccccc2n1`: the IC50 in experiment [1] worked out at 21 nM; in experiment [2], 7 nM; in experiment [3] it was 11 nM; in experiment [4], 11 nM; in [5] it was 14 nM; in experiment [6], 10 nM.
As for `COc1ccc(N(C)c2nc(C)nc3ccccc23)cc1C[Se]C#N`, the IC50 amounted to 1110 nM in [1]; 98 nM in experiment [2]; 153 nM in experiment [3]; 316 nM in experiment [4]; 277 nM in experiment [5]; 113 nM in experiment [6].
`COc1ccc(N(C)c2nc(C)nc3ccccc23)cc1C(=O)OCC[Se]C#N`: the IC50 in experiment [1] amounted to 890 nM; in experiment [2], 353 nM; in [3], 1480 nM; in experiment [4], 2390 nM; in [5], 2960 nM; in experiment [6], 951 nM.
As to `COc1ccc(N(C)c2nc(C)nc3ccccc23)cc1OCCCC[Se]C#N`, the half-maximal inhibitory concentration (IC50) in experiment [1] stood at 6460 nM; in experiment [2], 1200 nM; in [3], 1350 nM; in experiment [4], 1360 nM; in experiment [5] it was 882 nM; in [6], 512 nM.
`C[Se]c1ccc(N(C)c2nc(C3CC3)nc3ccccc23)cc1`: the IC50 in [1] came to 32 nM; in experiment [2] it was 13 nM; in experiment [3], 18 nM; in experiment [4], 21 nM; in experiment [5], 11 nM; in [6], 15 nM.
Regarding `COc1ccc(N(C)c2nc(C)nc3ccccc23)cc1OCC[Se]C#N`, the IC50 in experiment [1] is 14 nM; in experiment [2], 13 nM; in experiment [3], 13 nM; in [4] it was 27 nM; in experiment [5], 19 nM; in experiment [6] it was 18 nM.
On to `COc1ccc(N(C)c2nc(C)nc3ccccc23)cc1C(=O)OCCCCCC[Se]C#N`, for which the IC50 in experiment [1] was determined as 2650 nM; in experiment [2], 488 nM; in experiment [3], 2210 nM; in [4] it was 1990 nM; in experiment [5] it was 1050 nM; in [6], 1990 nM.
Take `CN(c1ccc([Se]C#N)cc1)c1nc(C2CC2)nc2ccccc12`: the IC50 worked out at 41 nM in experiment [1]; 12 nM in experiment [2]; 29 nM in experiment [3]; 51 nM in experiment [4]; 11 nM in experiment [5]; 62 nM in experiment [6].
As for `Cc1nc(N(C)c2ccc([Se]C#N)c(Cl)c2)c2ccccc2n1`, the IC50 in experiment [1] came out at 12 nM; in experiment [2], 7 nM; in experiment [3], 9 nM; in [4] it was 11 nM; in experiment [5] it was 12 nM; in experiment [6], 12 nM.
For `Cc1nc(N(C)c2ccc([Se]C#N)c(F)c2)c2ccccc2n1`, the IC50 in [1] is 37 nM; in experiment [2] it was 4 nM; in experiment [3] it was 6 nM; in experiment [4], 8 nM; in experiment [5], 13 nM; in experiment [6] it was 20 nM.
With `COc1cccc2c1C(=O)c1c(O)c3c(c(O)c1C2=O)C[C@@](O)(C(=O)CO)C[C@@H]3O[C@H]1C[C@H](N)[C@H](O)[C@H](C)O1` [DOXORUBICIN], the IC50 in [7] was 4590 nM; in experiment [1], 1890 nM; in experiment [2], 2900 nM; in experiment [8], above 10000 nM. Besides, the “Ratio IC50” value in [9] was found to be 1.58.
With `COc1ccc(N(C)c2nc(C)nc3ccccc23)cc1OCCCCC[Se]C#N`, the IC50 was 5210 nM in [1]; 2440 nM in [2]; 4410 nM in experiment [3]; 3560 nM in [4]; 5210 nM in experiment [5]; 256 nM in [6].
On to `COc1ccc(/C=C\c2cc(OC)c(OC)c(OC)c2)cc1O` [COMBRETASTATIN A4], for which the IC50 was determined as 17 nM in experiment [7], 9 nM in [1] and 27 nM in experiment [8].
For the compound `COc1ccc(N(C)c2nc(C)nc3ccccc23)cc1C(=O)OCCC[Se]C#N`, the IC50 in experiment [1] was determined as 340 nM; in [2] it was 250 nM; in experiment [3], 1180 nM; in [4] it was 1140 nM; in experiment [5] it was 854 nM; in experiment [6], 720 nM.
In the case of `COc1ccc(N(C)c2nc(C)nc3ccccc23)cc1OCCCCCC[Se]C#N`, the IC50 in experiment [1] was 4890 nM; in experiment [2] it was 5520 nM; in experiment [3], 3550 nM; in experiment [4], 1540 nM; in [5], 8580 nM; in experiment [6], 6180 nM.
Regarding `[2H]C([2H])([2H])c1nc(N(C)c2ccc([Se]C)cc2)c2ccccc2n1`, the IC50 in experiment [1] amounted to 5 nM; in [2], 3 nM; in experiment [3], 9 nM; in [4], 8 nM; in [5] it was 5 nM; in experiment [6], 3 nM.
`COc1ccc(N(C)c2nc(C)nc3ccccc23)cc1C(=O)OCCCC[Se]C#N`: the IC50 in experiment [1] turned out to be 975 nM; in experiment [2], 155 nM; in experiment [3], 554 nM; in [4], 1020 nM; in experiment [5], 1080 nM; in experiment [6], 662 nM.
As for `C[Se]c1ccc(N(C)c2nc(C)nc3ccccc23)cc1C`, the IC50 in experiment [1] is 6 nM; in [2], 2 nM; in experiment [3] it was 7 nM; in [4], 8 nM; in experiment [5], 9 nM; in [6], 3 nM.
On to `C[Se]c1ccc(N(C)c2nc(C)nc3ccccc23)cc1Cl`, for which the IC50 in [1] came to 4 nM; in experiment [2] it was 2 nM; in experiment [3], 7 nM; in experiment [4] it was 4 nM; in experiment [5] it was 3 nM; in experiment [6] it was 5 nM.
For `COc1ccc(N(C)c2nc(C)nc3ccccc23)cc1[Se]C#N`, the IC50 worked out at 59 nM in experiment [1]; 49 nM in [2]; 52 nM in experiment [3]; 47 nM in experiment [4]; 73 nM in experiment [5]; 34 nM in [6].
In the case of `COc1ccc(N(C)c2nc(C)nc3ccccc23)cc1[Se]C`, the IC50 in experiment [1] stood at 17 nM; in [2], 11 nM; in experiment [3] it was 10 nM; in [4] it was 11 nM; in experiment [5], 3 nM; in experiment [6], 28 nM.
`COc1ccc(N(C)c2nc(C)nc3ccccc23)cc1C(=O)NCC[Se]C#N`: the IC50 in [1] was 179 nM; in experiment [2] it was 187 nM; in [3] it was 1250 nM; in [4], 1170 nM; in [5], 561 nM; in experiment [6], 313 nM.
Consider `COc1ccc(N(C)c2nc(C)nc3ccccc23)cc1OCCN`, for which the IC50 in experiment [1] was determined as 343 nM; in experiment [2], 122 nM; in experiment [3], 682 nM; in experiment [4], 343 nM; in experiment [5] it was 421 nM; in experiment [6] it was 198 nM.
As for `Cc1nc(N(C)c2ccc(OCC[Se]C#N)cc2)c2ccccc2n1`, the IC50 in [1] was found to be 1680 nM; in experiment [2] it was 893 nM; in experiment [3] it was 317 nM; in experiment [4] it was 652 nM; in [5], 547 nM; in experiment [6], 2290 nM.
In the case of `Cc1nc(N(C)c2ccc([Se]C#N)c(C)c2)c2ccccc2n1`, the IC50 in experiment [1] turned out to be 9 nM; in experiment [2] it was 8 nM; in experiment [3], 16 nM; in experiment [4], 17 nM; in [5], 19 nM; in [6] it was 13 nM.
For the compound `COc1ccc(N(C)c2nc(C)nc3ccccc23)cc1OCCC[Se]C#N`, the IC50 in experiment [1] came to 1040 nM; in [2] it was 382 nM; in experiment [3] it was 815 nM; in experiment [4], 799 nM; in experiment [5], 921 nM; in [6], 852 nM.

The record behind these values is ChEMBL document CHEMBL4020840, “Synthesis and Biological Evaluation of Selenium-Containing 4-Anilinoquinazoline Derivatives as Novel Antimitotic Agents” (J Med Chem, 2018).
